The values that follow come from BindingDB's records for doi:10.1021/jm0301484 (Organix, 2003).

Values joined by “and” are separate entries in the source; they are usually repeats but may differ in a detail not shown here. Identical values can stand only once.

The target of assay [1] is Sodium-dependent dopamine transporter. Nature of the assay: In vitro affinity for dopamine transporter in Rhesus (Macaca mulatta) or Cynomolgus (Macaca fasicularis) monkey striata using [3H]WIN-35428 displacement. The essentials:
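Caudate-putamen membranes homogenized in ice-cold 50 mM Tris-HCl pH 7.4 and washed by centrifugation. Competition with fixed [3H]WIN 35,428 (0.3 nM) at 4 mg original wet tissue/mL in 50 mM Tris-HCl with 100 mM NaCl. Incubated 2 h at 0-4 °C, filtered on GF/B presoaked in 0.1% BSA, scintillation counting. Triplicate, 2-3 brains; IC50.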

The target of assay [2] is Sodium-dependent serotonin transporter. The experiment in a line: In vitro affinity for serotonin transporter in Rhesus (Macaca mulatta) or Cynomolgus (Macaca fasicularis) monkey striata using [3H]citalopram displacement. The essentials: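 Cynomolgus or rhesus caudate-putamen homogenised in ice-cold 50 mM Tris-HCl, pH 7.4, and washed by centrifugation. Membranes (4 mg original wet weight/mL) were incubated with 1 nM [3H]citalopram and a range of test drug concentrations in buffer with 100 mM NaCl, 2 h at 0–4 °C.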

Consider `CCC(=O)C1C(c2ccc(F)cc2)CC2CCC1N2CCCN1CC[S][Re]2(=[O])[S]CC[N]2C(=O)C1` [(1R,12S) -N-[ (2-( (3'-N-propyl-3''alpha-(4-fluorophenyl)tropane-2''beta-propionyl) (2-mercaptoethyl)amino) -2-aminoethanethiolato]rhenium(v)oxide], for which the IC50 in assay [1] is 3 nM and 5.9 nM and 1.5 nM.

As for `COC(=O)C1C(c2ccc(F)cc2)CC2CCC1N2CCCN1CC[S][Re]2(=[O])[S]CC[N]2C(=O)C1` (stereo not drawn) [Diastereiosomer of [N-[2-[(3'-N'-Propyl-3''beta-(4-fluorophenyl)tropane-2''beta-carboxylic acid methyl ester)(2-mercaptoethyl)amino]acetyl]-2-aminoethanethiolato]rhenium(V) oxide], in assay [1], the IC50 was 3.8 nM and 2.9 nM.

Regarding `CCC(=O)C1=C(c2ccc(Cl)c(Cl)c2)CC2CCC1N2CCCN1CC[S][Re]2(=[O])[S]CC[N]2C(=O)C1` (stereo not drawn) [N-[ (2-( (3'-N-propyl-(1''R) -3''-(3,4-dichlorophenyl)trop-2''-ene-2''--1-propanoyl) (2-mercaptoethyl)amino)acetyl) -2-aminoethanethiolato)rhenium(V) oxide], the figures for the IC50 in assay [1] and in assay [2] were 1200 nM and 2000 nM, respectively.

As to `COC(=O)C1=C(c2ccc(Cl)c(Cl)c2)CC2CCC1N2CCCN1CC[S][Re]2(=[O])[S]CC[N]2C(=O)C1` (stereo not drawn) [N-[ (2-( (3'-N-propyl-(1''R) -3''-(3,4-dichlorophenyl)trop-2''-ene-2''--carbomethoxy) (2-mercaptoethyl)amino)acetyl) -2-aminoethanethiolato)rhenium(V) oxide], the values for the IC50 in assay [1] and in assay [2] were 60 nM and 1690 nM, respectively.

`CCC(=O)C1=C(c2ccc(F)cc2)CC2CCC1N2CCCN1CC[S][Re]2(=[O])[S]CC[N]2C(=O)C1` (stereo not drawn) [N-[ (2-( (3'-N-propyl-(1''R) -3''-(4-flurophenyl)trop-2''-ene-2''--1-propanoyl) (2-mercaptoethyl)amino)acetyl) -2-aminoethanethiolato)rhenium(V) oxide]: the IC50 in assay [1] was 660 nM; in assay [2] it was 2100 nM.

On to `CCC(=O)C1C(c2ccc(Cl)c(Cl)c2)CC2CCC1N2CCCN1CC[S][Re]2(=[O])[S]CC[N]2C(=O)C1` (stereo not drawn) [N-[ (2-( (3'-N-propyl-(1''R) -3''beta-(3,4-dichlorophenyl)tropane-2''-beta-1-propanoyl) (2-mercaptoethyl)amino)acetyl) -2-aminoethanethiolato)rhenium(V) oxide], for which the concentration for half-maximal inhibition (IC50) in assay [1] was 5 nM and 5.3 nM; in assay [2], 337 nM.

With `COC(=O)C1=C(c2ccc(F)cc2)CC2CCC1N2CCCN1CC[S][Re]2(=[O])[S]CC[N]2C(=O)C1` (stereo not drawn) [N-[ (2-( (3'-N-propyl-(1''R) -3''beta-(4-fluorophenyl)trop-2''-ene-2''--carbomethoxy) (2-mercaptoethyl)amino)acetyl) -2-aminoethanethiolato)rhenium(V) oxide], the IC50 in assay [1] is 3500 nM; in assay [2], 4000 nM.

With `COC(=O)C1=C(c2ccc3ccccc3c2)CC2CCC1N2CCCN1CC[S][Re]2(=[O])[S]CC[N]2C(=O)C1` (configuration not stated) [O-1185], the half-inhibitory concentration (IC50) in assay [1] came out at 63.4 nM; in assay [2], 964 nM.

Turning to `COC(=O)C1C(c2ccc3ccccc3c2)CC2CCC1N2CCCN1CC[S][Re]2(=[O])[S]CC[N]2C(=O)C1` (configuration not stated) [O-2130], the IC50 was 4 nM and 3.64 nM in assay [1]; 120 nM in assay [2].

`COC(=O)C1C(c2ccc(Cl)c(Cl)c2)CC2CCC1N2CCC[N+]12CC[S][Re]13(=[O])[S]CC[N]3C(=O)C2` (stereo not drawn) [[N-[2-[(3'-N'-Propyl-3''beta-(3,4-dichlorophenyl)tropane-2''beta-carboxylic acid methyl ester)(2-mercaptoethyl)amino]acetyl]-2-aminoethanethiolato]rhenium(V) oxide] registered a half-maximal inhibitory concentration (IC50) in assay [2] of 639 nM.
